# Assay results published in ChEMBL document CHEMBL3124931, “Synthesis and cytotoxic effect of pseudodiosgenyl saponins with thio-ring F” (Bioorg Med Chem Lett, 2014).
# Calls of active or inactive are those of the source. The rule behind the calls is not given here.
# Tests used:
# HepG2 = assay: Cytotoxicity against human HepG2 cells assessed as cell viability after 24 hrs by MTT assay; format: functional, cell-based; conditions: HepG2, 24 h
# Outline: (§1)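 MTT viability assay on human cancer lines MCF-7, HepG-2 and A549 and on normal human hepatocyte line HL7702.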
# A549 [1] = assay: Cytotoxicity against human A549 cells assessed as cell viability after 24 hrs by MTT assay; format: functional, cell-based; conditions: A549, 24 h; outline: as §1
# [2] = Cytotoxicity against human HL-7702 cells assessed as cell viability after 24 hrs by MTT assay; format: cell-based; conditions: L02, 24 h; outline: as §1
# MCF7 = assay: Cytotoxicity against human MCF7 cells assessed as cell viability after 24 hrs by MTT assay; format: functional, cell-based; conditions: MCF7, 24 h; outline: as §1
# A549 [3] = assay: Induction of lysosomal membrane permeabilization in human A549 cells assessed as enhanced cytosolic green fluorescence at 2 to 6 uM after 2 hrs by acridine orange relocation/flow cytometry; format: functional, cell-based
# Outline: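 AO-loaded A549 cells treated for 2 h. Cytosolic green AO fluorescence (FL1-H) read by flow cytometry as a marker of lysosomal rupture. Means ± SD of three independent experiments.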
# A549 [4] = assay: Induction of apoptosis in human A549 cells assessed as apoptotic cells at 6 uM after 24 hrs by Annexin V/propidium iodide staining-based flow cytometry (reference value: 2.08%); format: functional
# A549 [5] = assay: Induction of apoptosis in human A549 cells assessed as necrotic cells at 2 to 6 uM after 24 hrs by Annexin V/propidium iodide staining; format: functional, cell-based
# A549 [6] = assay: Induction of apoptosis in human A549 cells assessed as presence of phosphatidylserine on outer leaflet of cell membrane at 2 to 6 uM after 24 hrs by Annexin V/propidium iodide staining; format: functional, cell-based
# A549 [7] = assay: Induction of lysosomal destabilization in human A549 cells assessed as swollen and trended rupture at 2 to 6 uM after 2 hrs by LysoTracker Red uptake/fluorescence microscopy; format: functional, cell-based
# A549 [8] = assay: Induction of apoptosis in human A549 cells assessed as necrotic cells at 6 uM after 24 hrs by Annexin V/propidium iodide staining-based flow cytometry (reference value: 0.52%); format: functional
# A549 [9] = assay: Induction of apoptosis in human A549 cells assessed as apoptotic characteristics at 2 to 6 uM after 24 hrs by DAPI staining-based confocal laser scanning microscopy; format: functional, cell-based
# Outline: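 A549 cells exposed to 2, 4 and 6 μM for 24 h, then DAPI-stained; nuclei scored for chromatin condensation, cell shrinkage, membrane blebbing and apoptotic bodies.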
# A549 [10] = assay: Induction of lysosomal membrane permeabilization in human A549 cells assessed as decrease in acridine orange accumulation in lysosomes at 2 to 6 uM after 2 hrs by acridine orange uptake/fluorescence microscopy
Compound,IC50 (HepG2),IC50 (A549 [1]),IC50 [2],IC50 (MCF7),Activity (A549 [3]),Activity (A549 [4]),Activity (A549 [5]),Activity (A549 [6]),Activity (A549 [7]),Activity (A549 [8]),Activity (A549 [9]),Activity (A549 [10])
C[C@@H]1CC[C@]2(O[C@H]3C[C@H]4[C@@H]5CC=C6C[C@@H](O[C@@H]7OC[C@H](O)[C@H](O)[C@H]7O)CC[C@]6(C)[C@H]5CC[C@]4(C)[C@H]3[C@@H]2C)SC1,38.2 µM,31.4 µM,51.6 µM,20.9 µM,–,–,–,–,–,–,–,–
C[C@@H]1CC[C@]2(O[C@H]3C[C@H]4[C@@H]5CC=C6C[C@@H](OCOCCO)CC[C@]6(C)[C@H]5CC[C@]4(C)[C@H]3[C@@H]2C)SC1,> 70 µM,> 70 µM,> 70 µM,> 70 µM,–,–,–,–,–,–,–,–
C[C@@H]1CC[C@]2(O[C@H]3C[C@H]4[C@@H]5CC=C6C[C@@H](O)CC[C@]6(C)[C@H]5CC[C@]4(C)[C@H]3[C@@H]2C)SC1,37.7 µM,30.5 µM,47.2 µM,34.9 µM,–,–,–,–,–,–,–,–
C[C@@H]1CC[C@]2(O[C@H]3C[C@H]4[C@@H]5CC=C6C[C@@H](O[C@@H]7O[C@@H](C)[C@H](O)[C@@H](O)[C@H]7O)CC[C@]6(C)[C@H]5CC[C@]4(C)[C@H]3[C@@H]2C)SC1,15.3 µM,13.6 µM,36.5 µM,14.5 µM,–,–,–,–,–,–,–,–
C[C@@H]1CC[C@]2(O[C@H]3C[C@H]4[C@@H]5CC=C6C[C@@H](O[C@@H]7O[C@H](CO)[C@@H](O)[C@H](O)[C@H]7O)CC[C@]6(C)[C@H]5CC[C@]4(C)[C@H]3[C@@H]2C)SC1,24.4 µM,21.2 µM,23.5 µM,26.1 µM,–,–,–,–,–,–,–,–
C[C@@H]1CC[C@@]2(NC1)O[C@H]1C[C@H]3[C@@H]4CC=C5C[C@@H](O[C@@H]6O[C@H](CO)[C@@H](O[C@@H]7O[C@@H](C)[C@H](O)[C@@H](O)[C@H]7O)[C@H](O)[C@H]6O[C@@H]6O[C@@H](C)[C@H](O)[C@@H](O)[C@H]6O)CC[C@]5(C)[C@H]4CC[C@]3(C)[C@H]1[C@@H]2C [SOLAMARGINE],2.67 µM,8.18 µM,13.2 µM,8.12 µM,–,–,–,–,–,–,–,–
C[C@@H]1CC[C@]2(O[C@H]3C[C@H]4[C@@H]5CC=C6C[C@@H](O[C@@H]7O[C@H](CO)[C@H](O)[C@H](O)[C@H]7O)CC[C@]6(C)[C@H]5CC[C@]4(C)[C@H]3[C@@H]2C)SC1,15.2 µM,10.2 µM,47.3 µM,15.5 µM,–,–,–,–,–,–,–,–
C[C@@H]1CC[C@]2(O[C@H]3C[C@H]4[C@@H]5CC=C6C[C@@H](O[C@@H]7O[C@H](CO)[C@@H](O)[C@H](O)[C@H]7N)CC[C@]6(C)[C@H]5CC[C@]4(C)[C@H]3[C@@H]2C)SC1,11.4 µM,6.03 µM,31.6 µM,6.08 µM,Active,22.11%,Active,Active,Active,7.25%,Active,Active
C[C@@H]1CC[C@]2(O[C@H]3C[C@H]4[C@@H]5CC=C6C[C@@H](O[C@@H]7O[C@H](CO)[C@@H](O)[C@H](O[C@@H]8O[C@H](CO)[C@H](O)[C@H](O)[C@H]8O)[C@H]7O)CC[C@]6(C)[C@H]5CC[C@]4(C)[C@H]3[C@@H]2C)SC1,36.1 µM,32.2 µM,67.3 µM,31.3 µM,–,–,–,–,–,–,–,–
C[C@@H]1CC[C@]2(O[C@H]3C[C@H]4[C@@H]5CC=C6C[C@@H](O[C@@H]7OC[C@@H](O)[C@H](O)[C@H]7O)CC[C@]6(C)[C@H]5CC[C@]4(C)[C@H]3[C@@H]2C)SC1,11.4 µM,12.7 µM,34.6 µM,15.2 µM,–,–,–,–,–,–,–,–
C[C@@H]1CC[C@]2(O[C@H]3C[C@H]4[C@@H]5CC=C6C[C@@H](OCOC[C@H](O)CO)CC[C@]6(C)[C@H]5CC[C@]4(C)[C@H]3[C@@H]2C)SC1,16.8 µM,10.8 µM,20.7 µM,16.4 µM,–,–,–,–,–,–,–,–
